From ChEMBL document CHEMBL3352208, “Semisynthetic analogues of toxiferine I and their pharmacological properties at α7 nAChRs, muscle-type nAChRs, and the allosteric binding site of muscarinic M2 receptors” (J Nat Prod, 2014)

Experiments:
[1] = molecular target: T1, Muscarinic acetylcholine receptor M2 (Sus scrofa, UniProt P06199); test: Displacement of [3H]NMS from pig muscarinic M2 receptor after 120 mins by liquid scintillation counting
T1 sequence (P06199 whole entry): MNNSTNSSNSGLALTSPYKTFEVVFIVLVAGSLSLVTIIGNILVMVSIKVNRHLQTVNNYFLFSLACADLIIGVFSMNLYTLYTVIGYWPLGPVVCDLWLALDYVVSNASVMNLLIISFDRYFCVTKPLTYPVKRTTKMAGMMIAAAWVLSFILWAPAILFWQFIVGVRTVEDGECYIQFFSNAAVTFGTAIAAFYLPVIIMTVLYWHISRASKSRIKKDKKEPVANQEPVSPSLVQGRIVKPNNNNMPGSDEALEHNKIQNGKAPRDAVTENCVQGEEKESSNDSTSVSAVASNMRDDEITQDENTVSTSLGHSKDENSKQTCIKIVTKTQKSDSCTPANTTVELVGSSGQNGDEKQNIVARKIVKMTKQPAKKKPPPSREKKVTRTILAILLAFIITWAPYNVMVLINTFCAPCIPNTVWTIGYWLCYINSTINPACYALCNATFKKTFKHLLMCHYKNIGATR

[2] = molecular target: T2, Neuronal acetylcholine receptor subunit alpha-7 (Homo sapiens, UniProt P36544); test: Antagonist activity at human alpha7 nAChR expressed in GH3 cells by Ca2+/Fluo-4 assay; assay type: cell-based
T2 sequence (P36544 whole entry): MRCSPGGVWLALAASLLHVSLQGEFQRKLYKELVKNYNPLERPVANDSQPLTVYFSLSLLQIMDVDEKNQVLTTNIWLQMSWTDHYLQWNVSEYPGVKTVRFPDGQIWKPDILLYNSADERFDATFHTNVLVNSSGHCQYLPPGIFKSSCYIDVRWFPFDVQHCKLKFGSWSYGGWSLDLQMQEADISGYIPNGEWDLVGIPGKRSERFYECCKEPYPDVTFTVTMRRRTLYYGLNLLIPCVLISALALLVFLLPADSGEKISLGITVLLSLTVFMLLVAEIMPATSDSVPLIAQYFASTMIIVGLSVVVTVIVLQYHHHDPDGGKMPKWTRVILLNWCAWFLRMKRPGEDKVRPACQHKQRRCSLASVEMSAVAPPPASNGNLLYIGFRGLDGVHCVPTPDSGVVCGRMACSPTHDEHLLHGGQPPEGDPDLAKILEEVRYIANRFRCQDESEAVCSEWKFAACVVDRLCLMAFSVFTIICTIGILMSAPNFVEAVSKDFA

[3] = Displacement of [3H]epibatidine from Torpedo californica muscle-type nAChR after 90 mins by liquid scintillation counting; assay type: tissue-based, Tetronarce californica
Method in brief: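 Torpedo californica electric organ membranes, homogenised and washed in HSS, 60−70 μg per sample. Incubated with (±)-[3H]epibatidine for 90 min at 22 °C; (−)-nicotine defined nonspecific binding. Filtered through PEI-soaked GF/B filters and counted by scintillation. […] Mean ± SEM of 3–5 experiments.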

[4] = molecular target: T2, Neuronal acetylcholine receptor subunit alpha-7; test: Ratio of toxiferine-I IC50 to compound IC50 for human alpha7 nAChR expressed in GH3 cells by Ca2+/Fluo-4 assay; assay type: cell-based

Row | SMILES | EC50 [1] [nM] | IC50 ([2]; read-out: IC50) [nM] | IC50 ([2]; read-out: pIC50 (converted)) [nM] | Ki [3] [nM] | Ratio IC50 [4]
1 | CC[C@@H]1C[N+]2(C)CC[C@@]34c5ccccc5N5/C=C6/[C@H]7C[C@H]8[C@@]9(CC[N+]8(C)C[C@H]7CC)c7ccccc7N(/C=C(/[C@H]1C[C@@H]32)[C@H]54)[C@@H]69 (some centres not stated) | 260 | 820 | 813 | 150 | 10
2 | CC[C@@H]1CN2CC[C@@]34c5ccccc5N5/C=C6/[C@H]7C[C@@H]8N(CC[C@@]89c8ccccc8N(/C=C(/[C@H]1C[C@H]23)[C@H]54)[C@@H]69)C[C@H]7CCO | 410 | 2200 | 2340 | 390 | 
3 | C=CC[N+]12CC[C@@]34c5ccccc5N5[C@@H]6OC=C7C[N+]8(CC=C)CC[C@]9%10c%11ccccc%11N([C@@H]%11OCC=C(C1)[C@H](C[C@@H]32)[C@@H]%11[C@H]54)[C@H]9[C@H]6[C@H]7C[C@@H]%108 (some centres not stated) | 11 |  |  | 1500 | 
4 | C1=C2CN3CC[C@]45c6ccccc6N6[C@@H]7OCC=C8CN9CC[C@]%10%11c%12ccccc%12N([C@H](OC1)[C@@H]([C@H]64)[C@H]2C[C@H]35)[C@H]%10[C@H]7[C@H]8C[C@H]9%11 [CARACURINE V] | 436 |  |  | > 100000 | 
5 | CC[C@@H]1C[N+]2(Cc3ccc([N+](=O)[O-])cc3)CC[C@@]34c5ccccc5N5/C=C6/[C@H]7C[C@H]8[C@@]9(CC[N+]8(Cc8ccc([N+](=O)[O-])cc8)C[C@H]7CC)c7ccccc7N(/C=C(/[C@H]1C[C@@H]32)[C@H]54)[C@@H]69 (some centres not stated) | 49 | 21000 | 21400 | 81.9 | 
6 | CC[C@@H]1CN2CC[C@@]34c5ccccc5N5/C=C6/[C@H]7C[C@@H]8N(CC[C@@]89c8ccccc8N(/C=C(/[C@H]1C[C@H]23)[C@H]54)[C@@H]69)C[C@H]7CC | 500 | 3300 | 3310 | 669 | 
7 | C=CC[N+]12CC[C@@]34c5ccccc5N5/C=C6/[C@H]7C[C@H]8[C@@]9(CC[N+]8(CC=C)C[C@H]7CC)c7ccccc7N(/C=C(/[C@@H](C[C@@H]31)[C@H](CC)C2)[C@H]54)[C@@H]69 (some centres not stated) | 36 |  |  | 75.1 | 
8 | C[N+]12CC[C@@]34c5ccccc5N5/C=C6/[C@H]7C[C@H]8[C@@]9(CC[N+]8(C)C/C7=C/CO)c7ccccc7N(/C=C(/[C@@H](C[C@@H]31)/C(=C\CO)C2)[C@H]54)[C@@H]69 (some centres not stated) | 96 |  |  | 14 | 
9 | C[N+]12CC[C@@]34c5ccccc5N5[C@@H]6OC=C7C[N+]8(C)CC[C@]9%10c%11ccccc%11N([C@@H]%11OCC=C(C1)[C@H](C[C@@H]32)[C@@H]%11[C@H]54)[C@H]9[C@H]6[C@H]7C[C@@H]%108 (some centres not stated) | 8 |  |  | 5200 | 
10 | CC[C@@H]1C[N+]2(C)CC[C@@]34c5ccccc5N5/C=C6/[C@H]7C[C@H]8[C@@]9(CC[N+]8(C)C[C@H]7CCO)c7ccccc7N(/C=C(/[C@H]1C[C@@H]32)[C@H]54)[C@@H]69 (some centres not stated) | 320 | 590 | 603 | 455 | 10
11 | CC[C@@H]1C[N+]2(Cc3ccc([N+](=O)[O-])cc3)CC[C@@]34c5ccccc5N5/C=C6/[C@H]7C[C@H]8[C@@]9(CC[N+]8(Cc8ccc([N+](=O)[O-])cc8)C[C@H]7CCO)c7ccccc7N(/C=C(/[C@H]1C[C@@H]32)[C@H]54)[C@@H]69 (some centres not stated) | 32 | 4200 | 4170 | 290 | 
12 | C=CC[N+]12CC[C@@]34c5ccccc5N5/C=C6/[C@H]7C[C@H]8[C@@]9(CC[N+]8(CC=C)C[C@H]7CCO)c7ccccc7N(/C=C(/[C@@H](C[C@@H]31)[C@H](CC)C2)[C@H]54)[C@@H]69 (some centres not stated) | 12 | 3100 | 3160 | 250 | 
13 | C=CC[N@@+]12CC[C@@]34c5ccccc5N5/C=C6/[C@H]7C[C@H]8[C@@]9(CC[N@@+]8(CC=C)C/C7=C/CO)c7ccccc7N(/C=C(/[C@@H](C[C@@H]31)/C(=C\CO)C2)[C@H]54)[C@@H]69 [ALCURONIUM] | 2 |  |  | 234 | 
